Source: ChEMBL document CHEMBL5257027 (Eur J Med Chem, 2016)

Legend:
[1] = system: Panel renal (Carcinoma cell lines); assay: Antiproliferative activity against human Panel renal (8 Carcinoma cell lines) assessed as reduction in mean cell growth; format: functional
In short: (§1)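 NCI five-dose testing across the 58-line panel gives GI50, TGI and LC50 for each line. Subpanel lines report mean GI50 for each of the nine cancer types.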

[2] = target: Tyrosine-protein kinase ABL1 (Homo sapiens) (UniProt P00519); assay: Inhibition of ABL (unknown origin) at 10 uM using […] as substrate incubated for 40 mins in presence of [gamma33P]ATP by scintillation counting based hotspot kinase assay relative to control
[3] = system: HOP-92; assay: Antiproliferative activity against human HOP-92 cells assessed as reduction in cell growth; format: functional; in short: as §1
[4] = system: COLO 205; assay: Cytotoxicity against human COLO 205 cells; format: functional
In short: (§2)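 Run in the US NCI 58-cell-line screen covering nine cancer types (leukemia, NSCLC, colon, CNS, melanoma, ovarian, renal, prostate, breast). Five-dose mode gave GI50, TGI and LC50 values for each cell line. In the single-dose pre-screen, % inhibition was taken as 100 minus growth percentage.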

[5] = system: Serine/threonine-protein kinase B-raf (Homo sapiens), P15056 [V600E]; assay: Inhibition of B-RAF V600E mutant (unknown origin) at 10 uM using […] as substrate incubated for 40 mins in presence of [gamma33P]ATP by scintillation counting based hotspot kinase assay relative to control
[6] = system: HOP-92; assay: Antiproliferative activity against human HOP-92 cells assessed as total growth inhibition; format: functional; in short: as §1
[7] = target: Mitogen-activated protein kinase 14 (Homo sapiens) (UniProt Q16539); assay: Inhibition of MAPK14 (p38 alpha) (unknown origin) at 10 uM using […] as substrate incubated for 40 mins in presence of [gamma33P]ATP by scintillation counting based hotspot kinase assay relative to control
[8] = system: HCT-15; assay: Antiproliferative activity against human HCT-15 cells assessed as reduction in cell growth; format: functional; in short: as §1
[9] = organism: Homo sapiens; assay: Inhibition of ABL […] mutant (unknown origin) at 10 uM using […] as substrate incubated for 40 mins in presence of [gamma33P]ATP by scintillation counting based hotspot kinase assay relative to control
[10] = system: SK-MEL-5; assay: Antiproliferative activity against human SK-MEL-5 cells assessed as reduction in cell growth; format: functional; in short: as §1
[11] = system: RXF 393; assay: Antiproliferative activity against human RXF 393 cells assessed as total growth inhibition; format: functional; in short: as §1
[12] = system: SNB-75; assay: Cytotoxicity against human SNB-75 cells; format: functional; settings: read-out: LC50 (the source's name); in short: as §2
[13] = system: MDA-MB-468; assay: Cytotoxicity against human MDA-MB-468 cells; format: functional; settings: read-out: LC50 (the source's name); in short: as §2
[14] = system: COLO 205; assay: Antiproliferative activity against human COLO 205 cells assessed as reduction in cell growth; format: functional; in short: as §1
[15] = Antiproliferative activity against human Panel NCI-58 (58 Carcinoma cell lines) assessed as reduction in mean cell growth at 10 uM; format: functional; design: scale not given: the % may be the effect or the level left
In short: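 NCI 58-cell-line screen covering leukemia, NSCLC, colon, CNS, melanoma, ovarian, renal, prostate and breast lines. Compounds given once at […] (micromolar per the line). Percent inhibition taken as 100 minus growth percent. Panel line reports the mean over all 58 lines.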

[16] = system: NCI/ADR-RES; assay: Antiproliferative activity against human NCI/ADR-RES cells assessed as reduction in cell growth; format: functional; in short: as §1
[17] = system: NCI/ADR-RES; assay: Cytotoxicity against human NCI/ADR-RES cells; format: functional; in short: as §2
[18] = system: K562; assay: Antiproliferative activity against human K562 cells assessed as total growth inhibition; format: functional; in short: as §1
[19] = system: K562; assay: Antiproliferative activity against human K562 cells assessed as reduction in cell growth; format: functional; in short: as §1
[20] = system: MDA-MB-468; assay: Antiproliferative activity against human MDA-MB-468 cells assessed as total growth inhibition; format: functional; in short: as §1
[21] = target: Serine/threonine-protein kinase B-raf (Homo sapiens) (UniProt P15056); assay: Inhibition of B-RAF (unknown origin) at 10 uM using […] as substrate incubated for 40 mins in presence of [gamma33P]ATP by scintillation counting based hotspot kinase assay relative to control
[22] = target: RAF proto-oncogene serine/threonine-protein kinase (Homo sapiens, UniProt P04049); assay: Inhibition of RAF1 (unknown origin) at 10 uM using […] as substrate incubated for 40 mins in presence of [gamma33P]ATP by scintillation counting based hotspot kinase assay relative to control
[23] = system: SNB-75; assay: Antiproliferative activity against human SNB-75 cells assessed as total growth inhibition; format: functional; in short: as §1
[24] = system: PC-3; assay: Cytotoxicity against human PC-3 cells; format: functional; in short: as §2
[25] = system: RXF 393; assay: Antiproliferative activity against human RXF 393 cells assessed as reduction in cell growth; format: functional; in short: as §1
[26] = system: SK-MEL-5; assay: Cytotoxicity against human SK-MEL-5 cells; format: functional; in short: as §2
[27] = system: RXF 393; assay: Cytotoxicity against human RXF 393 cells; format: functional; in short: as §2
[28] = system: Panel leukemia (Carcinoma cell lines); assay: Antiproliferative activity against human Panel leukemia (5 Carcinoma cell lines) assessed as reduction in mean cell growth; format: functional; in short: as §1
[29] = system: HCT-15; assay: Antiproliferative activity against human HCT-15 cells assessed as total growth inhibition; format: functional; in short: as §1
[30] = system: MDA-MB-468; assay: Antiproliferative activity against human MDA-MB-468 cells assessed as reduction in cell growth; format: functional; in short: as §1
[31] = system: Panel breast (Carcinoma cell lines); assay: Antiproliferative activity against human Panel breast (6 Carcinoma cell lines) assessed as reduction in mean cell growth; format: functional; in short: as §1
[32] = target: Epidermal growth factor receptor (Homo sapiens) (UniProt P00533); assay: Inhibition of EGFR (unknown origin) at 10 uM using […] as substrate incubated for 40 mins in presence of [gamma33P]ATP by scintillation counting based hotspot kinase assay relative to control
[33] = system: SK-MEL-5; assay: Antiproliferative activity against human SK-MEL-5 cells assessed as total growth inhibition; format: functional; in short: as §1
[34] = system: K562; assay: Cytotoxicity against human k562 cells; format: functional; settings: read-out: LC50 (the source's name); in short: as §2
[35] = system: SNB-75; assay: Antiproliferative activity against human SNB-75 cells assessed as reduction in cell growth; format: functional; in short: as §1
[36] = system: Panel prostate (Carcinoma cell lines); assay: Antiproliferative activity against human Panel prostate (2 Carcinoma cell lines) assessed as reduction in mean cell growth; format: functional; in short: as §1
[37] = system: PC-3; assay: Antiproliferative activity against human PC-3 cells assessed as total growth inhibition; format: functional; in short: as §1
[38] = system: NCI/ADR-RES; assay: Antiproliferative activity against human NCI/ADR-RES cells assessed as total growth inhibition; format: functional; in short: as §1
[39] = system: HCT-15; assay: Cytotoxicity against human HCT-15 cells; format: functional; settings: read-out: LC50 (the source's name); in short: as §2
[40] = system: PC-3; assay: Antiproliferative activity against human PC-3 cells assessed as reduction in cell growth; format: functional; in short: as §1
[41] = system: Panel ovarian (Carcinoma cell lines); assay: Antiproliferative activity against human Panel ovarian (7 Carcinoma cell lines) assessed as reduction in mean cell growth; format: functional; in short: as §1
[42] = system: Panel CNS (Carcinoma cell lines); assay: Antiproliferative activity against human Panel CNS (6 Carcinoma cell lines) assessed as reduction in mean cell growth; format: functional; in short: as §1
[43] = Antiproliferative activity against human Panel non-small cell lung cancer (8 Carcinoma cell lines) assessed as reduction in mean cell growth; format: functional; settings: Non-small cell lung cancer cell line; in short: as §1
[44] = system: HOP-92; assay: Cytotoxicity against human HOP-92 cells; format: functional; in short: as §2
[45] = system: L132; assay: Cytotoxicity against human L132 cells assessed as reduction in cell growth at 31.3 to 100 uM relative to control; format: toxicity, cell-based; design: scale not given: the % may be the effect or the level left; settings: l132, 100 µM, dose 31.3-100 µM
[46] = system: Panel melanoma (Carcinoma cell lines); assay: Antiproliferative activity against human Panel melanoma (9 Carcinoma cell lines) assessed as reduction in mean cell growth; format: functional; in short: as §1
[47] = system: Panel colon (Carcinoma cell lines); assay: Antiproliferative activity against human Panel colon (7 Carcinoma cell lines) assessed as reduction in mean cell growth; format: functional; in short: as §1
[48] = system: COLO 205; assay: Antiproliferative activity against human COLO 205 cells assessed as total growth inhibition; format: functional; in short: as §1

Chain of Serine/threonine-protein kinase B-raf (Homo sapiens), P15056 [V600E] (P15056 whole entry V600E): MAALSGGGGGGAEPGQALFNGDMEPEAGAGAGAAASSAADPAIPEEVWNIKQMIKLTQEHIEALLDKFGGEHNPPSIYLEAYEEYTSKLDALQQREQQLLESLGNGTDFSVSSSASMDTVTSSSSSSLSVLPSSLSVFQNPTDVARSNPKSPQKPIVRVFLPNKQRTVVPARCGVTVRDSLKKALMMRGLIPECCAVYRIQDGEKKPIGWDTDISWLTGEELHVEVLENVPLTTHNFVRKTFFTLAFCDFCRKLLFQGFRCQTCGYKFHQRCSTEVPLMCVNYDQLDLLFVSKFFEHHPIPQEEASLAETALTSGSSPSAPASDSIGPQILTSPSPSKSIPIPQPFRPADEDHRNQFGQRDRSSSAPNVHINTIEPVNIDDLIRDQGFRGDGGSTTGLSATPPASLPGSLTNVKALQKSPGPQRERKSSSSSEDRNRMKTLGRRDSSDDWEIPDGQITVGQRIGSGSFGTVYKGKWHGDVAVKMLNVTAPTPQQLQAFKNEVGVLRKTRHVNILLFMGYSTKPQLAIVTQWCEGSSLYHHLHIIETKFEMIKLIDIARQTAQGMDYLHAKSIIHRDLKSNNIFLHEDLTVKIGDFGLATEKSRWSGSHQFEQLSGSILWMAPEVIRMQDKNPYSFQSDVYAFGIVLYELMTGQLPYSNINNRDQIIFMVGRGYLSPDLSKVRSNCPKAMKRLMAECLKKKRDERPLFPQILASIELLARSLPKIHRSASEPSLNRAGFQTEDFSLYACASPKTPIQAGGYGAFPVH
Chain of Mitogen-activated protein kinase 14 (Homo sapiens) (Q16539 whole entry): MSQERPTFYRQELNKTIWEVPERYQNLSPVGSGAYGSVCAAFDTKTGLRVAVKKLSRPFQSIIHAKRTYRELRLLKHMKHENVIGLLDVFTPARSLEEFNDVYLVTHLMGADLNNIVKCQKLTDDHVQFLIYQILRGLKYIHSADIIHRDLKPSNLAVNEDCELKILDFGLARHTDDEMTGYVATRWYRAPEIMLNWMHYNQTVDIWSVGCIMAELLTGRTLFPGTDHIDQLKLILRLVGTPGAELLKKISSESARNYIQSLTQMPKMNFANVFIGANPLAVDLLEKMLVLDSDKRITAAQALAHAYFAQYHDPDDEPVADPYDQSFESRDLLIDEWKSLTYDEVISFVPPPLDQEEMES
Chain of Serine/threonine-protein kinase B-raf (Homo sapiens) (P15056 whole entry): as the sequence (P15056 whole entry V600E) above, with E600V counted along it
Chain of Tyrosine-protein kinase ABL1 (Homo sapiens) (P00519 whole entry): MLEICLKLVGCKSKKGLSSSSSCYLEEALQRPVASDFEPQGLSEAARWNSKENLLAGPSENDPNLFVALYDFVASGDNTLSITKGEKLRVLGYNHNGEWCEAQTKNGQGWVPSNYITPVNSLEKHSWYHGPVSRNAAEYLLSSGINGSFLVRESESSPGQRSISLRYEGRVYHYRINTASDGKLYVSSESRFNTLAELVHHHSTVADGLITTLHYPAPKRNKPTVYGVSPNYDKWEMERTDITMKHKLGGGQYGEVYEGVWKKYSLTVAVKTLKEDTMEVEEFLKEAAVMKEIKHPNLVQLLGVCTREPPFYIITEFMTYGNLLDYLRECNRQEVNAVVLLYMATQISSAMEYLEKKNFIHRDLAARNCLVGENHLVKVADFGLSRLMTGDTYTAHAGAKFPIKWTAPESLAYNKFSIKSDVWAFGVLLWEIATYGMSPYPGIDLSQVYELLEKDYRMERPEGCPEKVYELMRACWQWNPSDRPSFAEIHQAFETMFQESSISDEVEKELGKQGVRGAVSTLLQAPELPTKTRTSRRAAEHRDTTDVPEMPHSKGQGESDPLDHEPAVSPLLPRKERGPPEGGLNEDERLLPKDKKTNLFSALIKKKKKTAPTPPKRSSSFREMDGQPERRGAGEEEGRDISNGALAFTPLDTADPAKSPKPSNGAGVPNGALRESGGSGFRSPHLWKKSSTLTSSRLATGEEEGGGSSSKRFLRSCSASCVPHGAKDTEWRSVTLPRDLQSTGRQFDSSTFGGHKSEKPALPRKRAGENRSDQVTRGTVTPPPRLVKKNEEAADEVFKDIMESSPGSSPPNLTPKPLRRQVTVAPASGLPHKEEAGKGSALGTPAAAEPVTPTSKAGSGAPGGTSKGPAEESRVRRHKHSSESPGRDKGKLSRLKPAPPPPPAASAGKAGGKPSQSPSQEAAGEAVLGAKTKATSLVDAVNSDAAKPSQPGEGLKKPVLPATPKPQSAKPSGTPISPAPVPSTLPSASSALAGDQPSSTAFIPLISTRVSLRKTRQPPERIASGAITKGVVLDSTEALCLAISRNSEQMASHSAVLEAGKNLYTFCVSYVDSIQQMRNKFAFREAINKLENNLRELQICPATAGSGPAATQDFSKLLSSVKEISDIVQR
Chain of Epidermal growth factor receptor (Homo sapiens) (P00533 whole entry): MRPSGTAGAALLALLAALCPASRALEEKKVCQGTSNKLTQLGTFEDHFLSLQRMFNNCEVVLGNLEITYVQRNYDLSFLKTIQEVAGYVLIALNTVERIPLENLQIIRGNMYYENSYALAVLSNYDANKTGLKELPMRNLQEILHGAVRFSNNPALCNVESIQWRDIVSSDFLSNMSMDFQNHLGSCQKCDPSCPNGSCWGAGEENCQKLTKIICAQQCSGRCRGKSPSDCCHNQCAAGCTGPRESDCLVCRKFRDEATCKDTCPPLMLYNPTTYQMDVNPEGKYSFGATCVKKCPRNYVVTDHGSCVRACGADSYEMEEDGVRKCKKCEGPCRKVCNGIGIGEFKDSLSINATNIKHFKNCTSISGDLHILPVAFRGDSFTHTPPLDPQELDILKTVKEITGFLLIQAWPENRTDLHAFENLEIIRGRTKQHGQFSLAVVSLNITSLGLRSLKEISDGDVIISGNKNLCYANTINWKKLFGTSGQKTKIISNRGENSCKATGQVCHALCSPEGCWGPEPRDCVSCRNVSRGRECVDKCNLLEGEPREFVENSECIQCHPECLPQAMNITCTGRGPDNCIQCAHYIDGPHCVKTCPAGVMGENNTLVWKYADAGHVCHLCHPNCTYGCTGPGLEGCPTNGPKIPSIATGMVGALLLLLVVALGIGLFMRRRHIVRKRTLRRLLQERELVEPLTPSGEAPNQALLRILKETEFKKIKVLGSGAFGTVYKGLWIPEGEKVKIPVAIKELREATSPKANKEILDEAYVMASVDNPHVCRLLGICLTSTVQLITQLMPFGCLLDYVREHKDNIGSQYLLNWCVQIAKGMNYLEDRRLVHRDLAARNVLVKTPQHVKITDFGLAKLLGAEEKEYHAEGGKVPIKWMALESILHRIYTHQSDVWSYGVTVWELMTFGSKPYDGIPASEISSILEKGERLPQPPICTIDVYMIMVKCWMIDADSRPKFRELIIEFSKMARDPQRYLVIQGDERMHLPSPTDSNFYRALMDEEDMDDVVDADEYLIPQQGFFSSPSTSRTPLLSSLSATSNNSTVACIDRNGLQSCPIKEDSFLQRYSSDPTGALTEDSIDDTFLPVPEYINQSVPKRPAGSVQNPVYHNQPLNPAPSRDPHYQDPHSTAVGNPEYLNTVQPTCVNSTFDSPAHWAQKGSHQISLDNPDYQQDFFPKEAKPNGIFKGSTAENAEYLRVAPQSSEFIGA
Chain of RAF proto-oncogene serine/threonine-protein kinase (P04049 whole entry): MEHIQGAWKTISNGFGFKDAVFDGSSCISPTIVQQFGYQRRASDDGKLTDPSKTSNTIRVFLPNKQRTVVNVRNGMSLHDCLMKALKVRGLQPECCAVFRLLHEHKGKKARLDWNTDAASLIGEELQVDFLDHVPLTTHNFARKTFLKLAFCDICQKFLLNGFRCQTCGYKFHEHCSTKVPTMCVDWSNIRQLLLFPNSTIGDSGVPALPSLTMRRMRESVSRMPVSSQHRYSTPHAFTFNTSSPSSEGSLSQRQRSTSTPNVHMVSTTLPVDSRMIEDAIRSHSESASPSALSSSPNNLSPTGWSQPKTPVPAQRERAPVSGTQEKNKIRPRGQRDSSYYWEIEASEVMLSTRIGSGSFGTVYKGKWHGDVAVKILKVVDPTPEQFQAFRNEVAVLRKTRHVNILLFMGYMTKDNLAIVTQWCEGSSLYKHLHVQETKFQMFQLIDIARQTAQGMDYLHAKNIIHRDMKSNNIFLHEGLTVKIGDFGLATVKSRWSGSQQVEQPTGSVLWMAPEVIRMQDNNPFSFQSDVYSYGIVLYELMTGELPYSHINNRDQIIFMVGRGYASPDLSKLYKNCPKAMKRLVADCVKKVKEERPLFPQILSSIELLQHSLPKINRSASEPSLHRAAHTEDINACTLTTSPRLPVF

Question: With `O=C(NCCCNc1cc(-c2cn(-c3ccccc3)nc2-c2cccc(O)c2)ccn1)c1ccc(F)cc1` as the compound, how does the GI50 [1] read?
Answer: 2.84 µM

Question: And the inhibition [2]?
Answer: 16.1%

Question: And the GI50 [3]?
Answer: 2.13 µM

Question: And the LC50 (lethal concentration 50%) [4]?
Answer: 7.6 µM

Question: And the inhibition [5]?
Answer: 40.1%

Question: What about the TGI [6] of the same compound?
Answer: 3.28 µM

Question: And the inhibition [7]?
Answer: 66.6%

Question: What about the GI50 [8] of the same compound?
Answer: 1.77 µM

Question: What about the inhibition [9] of the same compound?
Answer: 14.6%

Question: What about the GI50 [10] of the same compound?
Answer: 1.61 µM

Question: What about the TGI [11] of the same compound?
Answer: 3.03 µM

Question: What about the CC50 [12] of the same compound?
Answer: 74 µM

Question: What about the CC50 [13] of the same compound?
Answer: 6.92 µM

Question: What about the GI50 [14] of the same compound?
Answer: 1.6 µM

Question: And the Activity [15]?
Answer: >80%

Question: What about the GI50 [16] of the same compound?
Answer: 2.2 µM

Question: What about the LC50 [17] of the same compound?
Answer: 29.7 µM

Question: And the TGI [18]?
Answer: 4.83 µM

Question: And the GI50 [19]?
Answer: 1.93 µM

Question: And the TGI [20]?
Answer: 3.43 µM

Question: And the inhibition [21]?
Answer: 22.5%

Question: What about the inhibition [22] of the same compound?
Answer: 36.4%

Question: What about the TGI [23] of the same compound?
Answer: 12.5 µM

Question: What about the LC50 [24] of the same compound?
Answer: 44.3 µM

Question: And the GI50 [25]?
Answer: 1.63 µM

Question: What about the LC50 [26] of the same compound?
Answer: 5.72 µM

Question: And the LC50 [27]?
Answer: 5.99 µM

Question: What about the GI50 [28] of the same compound?
Answer: 1.98 µM

Question: What about the TGI [29] of the same compound?
Answer: 3.71 µM

Question: What about the GI50 [30] of the same compound?
Answer: 1.59 µM

Question: What about the GI50 [31] of the same compound?
Answer: 1.89 µM

Question: And the inhibition [32]?
Answer: 15.7%

Question: And the TGI [33]?
Answer: 3.15 µM

Question: And the CC50 [34]?
Answer: 100 µM

Question: What about the GI50 [35] of the same compound?
Answer: 5.19 µM

Question: And the GI50 [36]?
Answer: 3.72 µM

Question: What about the TGI [37] of the same compound?
Answer: 5.24 µM

Question: What about the TGI [38] of the same compound?
Answer: 5.82 µM

Question: What about the CC50 [39] of the same compound?
Answer: 8.09 µM

Question: What about the GI50 [40] of the same compound?
Answer: 2.81 µM

Question: What about the GI50 [41] of the same compound?
Answer: 3.46 µM

Question: And the GI50 [42]?
Answer: 3.29 µM

Question: And the GI50 [43]?
Answer: 3.12 µM

Question: And the LC50 [44]?
Answer: 7.38 µM

Question: What about the Activity [45] of the same compound?
Answer: 50%

Question: What about the GI50 [46] of the same compound?
Answer: 1.91 µM

Question: What about the GI50 [47] of the same compound?
Answer: 2.16 µM

Question: And the TGI [48]?
Answer: 3.78 µM
